Assay results pooled from the literature.
Protocols differ between the studies behind these lines.
Target: Aurora kinase A (AURKA, Homo sapiens, UniProt O14965)
One construct used (O14965 1-403): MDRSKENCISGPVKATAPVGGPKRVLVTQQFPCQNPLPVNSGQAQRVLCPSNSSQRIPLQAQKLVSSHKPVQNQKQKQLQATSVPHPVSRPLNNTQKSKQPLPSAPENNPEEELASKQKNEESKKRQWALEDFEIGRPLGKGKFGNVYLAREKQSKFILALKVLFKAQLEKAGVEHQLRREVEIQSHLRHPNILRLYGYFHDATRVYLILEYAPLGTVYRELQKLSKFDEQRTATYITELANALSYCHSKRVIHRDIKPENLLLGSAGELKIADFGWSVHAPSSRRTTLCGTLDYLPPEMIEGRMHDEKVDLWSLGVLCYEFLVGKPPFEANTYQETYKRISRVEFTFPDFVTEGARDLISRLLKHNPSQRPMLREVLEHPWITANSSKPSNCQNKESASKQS

SMILES | assay | setting | remaining binding
Cc1cnn2ncc(-c3ccnc(N(C)C)n3)c2c1 | binding | 1 µM | 99%
O=c1nc(-c2ccccn2)sc2ccccc12 | cell-free assay, competition with immobilised ligand | 1 µM | 87%
N#Cc1ccccc1CSc1nnc2c(n1)[nH]c1ccccc12 | binding, competition with immobilised ligand | 10 µM | 100%
C[C@@H](c1ccc(-n2cnc3c(N)ncnc32)cc1)N1CCc2nn(C)c(Cc3ccccc3)c2C1=O | binding, competition with immobilised ligand | 0.1 µM | 73%
FC(F)(F)Oc1cccc(-c2cnc3ccc(-c4ccncc4)nn23)c1 | cell-free assay, competition with immobilised ligand | 5 µM | 91%
C[C@@H]1CCN(c2nccc(-c3cnn4ncccc34)n2)C1 | binding | 1 µM | 92%
FC(F)(F)c1ccc2c(c1)nc(-c1cccnc1)n2C1CC1 | cell-free assay, competition with immobilised ligand | 1 µM | 98%
CC1CCCN1c1nccc(-c2cnn3ncccc23)n1 (centres unmarked) | binding | 1 µM | 87%
COc1cnc(Nc2cccc(S(N)(=O)=O)c2)nc1N1CCN(c2ccccc2)C(=O)C1 | binding, competition with immobilised ligand | 1 µM | 80%
COc1cc(-c2cn(C3CCc4ccccc4N(CC(F)(F)F)C3=O)nn2)ccc1-n1ccc(C)n1 (centres unmarked) | cell-free assay, competition with immobilised ligand | 1 µM | 58%
CN(C)c1ncc(F)c(-c2cnn3ncccc23)n1 | binding | 1 µM | 100%
COc1cc(C(=O)N2CCC(N3CCN(C)CC3)CC2)ccc1Nc1ncc2c(n1)N(C)c1ccccc1C(=O)N2C | binding, competition with immobilised ligand | 10 µM | 1.2%
COCCOc1nc(-c2ccc(Cl)nc2)nc2c1CN(C(=O)c1ncn3ccccc13)CC2 | cell-free assay, competition with immobilised ligand | 0.1 µM | 81%
O=C(NCCCN1CCOCC1)c1ccc(Nc2ncc(Cl)c(-c3ccc(Cl)s3)n2)cc1 | binding, competition with immobilised ligand | 1 µM | 12%
COc1ncc2cc3ccccc3nc2c1C#N | cell-free assay, competition with immobilised ligand | 5 µM | 100%
CN(C(=O)c1ccccc1)c1cc(N(C)c2ccc3c(c2)CCc2ccc(C(=O)NCCN4CCOCC4)cc2C3=O)ccc1F | cell-free assay, competition with immobilised ligand | 1 µM | 100%
O=C(c1ccc(Nc2nccc(-c3cc4ccccc4s3)n2)cc1)N1CCC(N2CCCC2)CC1 | binding, competition with immobilised ligand | 1 µM | 33%
